# Results: ChEMBL document CHEMBL1177774, “2-Aryl-4,5,6,7-tetrahydro-1,3-benzothiazol-7-ols as a class of antitumor agents selectively active in securin(-/-) cells” (Bioorg Med Chem Lett, 2010)
# Legend:
# Format in all cases: functional, cell-based
# HCT-116 [1] = experiment: Cytotoxicity against human HCT116 cells after 2 days by sulforhodamine B assay; conditions: HCT-116, 48 h
# Summary of the method: (§1)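 Cells kept in RPMI 1640 with 10% fetal bovine serum and 50 µg/ml gentamicin, 37 °C, humidified, 5% CO2. Plated in 96-well plates; compound dilutions added next day (final 2 nM to 200 µM), then 2 days culture before survival read-out. 10 concentrations, in triplicate (some in duplicate); repeat values agreed on average within 40%.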
# HCT-116 [2] = experiment: Cytotoxicity against human HCT116-D8 securin -/- cells after 2 days by sulforhodamine B assay; conditions: HCT-116, 48 h; summary of the method: as §1
# [3] = Cytotoxicity against human HCT116-F3 securin -/- cells after 2 days by sulforhodamine B assay; conditions: 48 h; summary of the method: as §1
# MCF-10A = experiment: Cytotoxicity against human MCF10A cells after 2 days by sulforhodamine B assay; conditions: 48 h; summary of the method: as §1
# MCF7 = experiment: Cytotoxicity against human MCF7 cells after 2 days by sulforhodamine B assay; conditions: MCF7, 48 h; summary of the method: as §1
# MDA-MB-361 = experiment: Cytotoxicity against human MDA-MB-361 cells after 2 days by sulforhodamine B assay; conditions: MDA-MB-361, 48 h; summary of the method: as §1
SMILES,IC50 (HCT-116 [1]) [µM],IC50 (HCT-116 [2]) [nM],IC50 [3] [nM],IC50 (MCF-10A) [µM],IC50 (MCF7) [nM],IC50 (MDA-MB-361) [nM]
CN(C)c1ccc(-c2nc3c(s2)C(O)CCC3)cc1 (stereo unspecified),> 150,1500,3000,> 150,1170,830
CN(C)c1ccc(-c2nc3c(s2)[C@@H](O)CCC3)cc1,> 100,20000,46000,> 100,3300,
Cc1cc(N(C)C)ccc1-c1nc2c(s1)[C@@H](O)CCC2,127,560,1160,> 100,2150,160
CN(C)c1ccc(-c2nc3c(s2)C(O)CNC3)cc1 (stereo unspecified),121,1330,1630,70.2,1600,170
CN(C)c1ccc(-c2nc3c(s2)C(O)CCC3)c(CO)c1 (stereo unspecified),78,60,60,> 100,360,420
OC1CNCc2nc(-c3ccc(N4CCCC4)cc3)sc21 (stereo unspecified),25,730,1070,27.8,1530,140
OC1CCCc2nc(-c3ccc(N4CCCC4)cc3)sc21 (stereo unspecified),> 100,1530,2800,> 100,8700,200
OCc1cc(N2CCCC2)ccc1-c1nc2c(s1)C(O)CNC2 (stereo unspecified),> 100,70,60,> 100,13,20
Cc1cc(N(C)C)ccc1-c1nc2c(s1)[C@H](O)CCC2,> 100,270,230,> 100,730,83
CN(C)c1ccc(-c2nc3c(s2)C(O)CNC3)c(CO)c1 (stereo unspecified),> 100,100,100,70,31,22
CN(C)c1ccc(-c2nc3c(s2)[C@H](O)CCC3)cc1,114,850,1430,> 100,1450,200
OCc1cc(N2CCCC2)ccc1-c1nc2c(s1)C(O)CCC2 (stereo unspecified),21,42,44,17,56,32
